The source made the active and inactive calls. The rule behind the calls is not given here.
Assays:
MV4-11 [1] = test: Suppression of MEIS1 gene expression in human MV4-11 cells at 30 nM measured after 24 hrs by qRT-PCR analysis; type: functional, cell-based
MV4-11 [2] = test: Anti-proliferative activity against human MV4-11 cells harboring MLL/AF4 fusion protein assessed as cell growth inhibition measured after 4 days by Cell Titre Glo Luminescent Cell viability assay; type: functional, cell-based; details: MV4-11, 96 h
Menin (Homo sapiens) [3] = target: T1, Menin (Homo sapiens) (UniProt O00255); test: Binding affinity to recombinant human menin protein assessed as covalent complex formation incubated for 10 mins by LC/MS analysis; set-up: concentration or dose not given beside the values
T1 sequence (whole entry): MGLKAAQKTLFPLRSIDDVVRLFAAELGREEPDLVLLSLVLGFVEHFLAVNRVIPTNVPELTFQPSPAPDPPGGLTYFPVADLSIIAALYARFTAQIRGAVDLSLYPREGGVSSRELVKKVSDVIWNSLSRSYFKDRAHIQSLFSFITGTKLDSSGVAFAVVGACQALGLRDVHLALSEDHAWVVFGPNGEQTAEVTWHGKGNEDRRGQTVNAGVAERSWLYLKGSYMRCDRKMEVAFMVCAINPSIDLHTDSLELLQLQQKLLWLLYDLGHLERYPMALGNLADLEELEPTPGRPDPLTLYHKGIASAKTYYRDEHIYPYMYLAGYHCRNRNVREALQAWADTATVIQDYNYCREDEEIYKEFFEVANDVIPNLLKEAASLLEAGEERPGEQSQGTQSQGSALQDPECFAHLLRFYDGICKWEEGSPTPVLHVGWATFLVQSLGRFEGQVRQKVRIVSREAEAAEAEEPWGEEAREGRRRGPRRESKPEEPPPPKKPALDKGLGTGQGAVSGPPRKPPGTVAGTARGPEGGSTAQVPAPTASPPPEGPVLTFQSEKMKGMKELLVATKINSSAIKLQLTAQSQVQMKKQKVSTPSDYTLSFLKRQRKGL

Menin (Homo sapiens) [4] = target: T1, Menin (Homo sapiens); test: Binding affinity to recombinant human menin protein assessed as covalent complex formation incubated for 30 mins by LC/MS analysis; set-up: concentration or dose not given beside the values
[5] = Volume of distribution at steady state in C57BL/6 mouse at 1 mg/kg, iv; type: ADME, organism-based; details: in vivo, read-out: Vdss
Outline: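 Female C57BL/6 mice, single IV dose of 1 mg/kg given as a solution in 10% NMP, 10% Solutol HS15 and 80% saline. Parameters come from the plasma concentration–time profile.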

[6] = Tmax in C57BL/6 mouse at 5 mg/kg, po; type: ADME, organism-based; details: in vivo
Outline: (§1)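 Female C57BL/6 mice, single oral dose of 5 mg/kg in 0.5% methyl cellulose + 0.2% Tween 80 (w/w). Bioavailability is calculated against the 1 mg/kg IV arm.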

[7] = AUC (0 to infinity) in C57BL/6 mouse at 5 mg/kg, po; type: ADME, organism-based; set-up: route oral, time infinity, dose 5 mg/kg; details: in vivo; outline: as §1
[8] = Anti-proliferative activity against human OCI-AML-4 cells harboring MLL-ENL fusion protein assessed as cell growth inhibition measured after 4 days by Cell Titre Glo Luminescent Cell viability assay; type: functional, cell-based; details: OCI-AML-4, 96 h
Outline: (§2)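 Leukemia lines plated in triplicate in RPMI 1640 at 37 °C, 5% CO2. 9-point dose response from 10 μM top concentration with 1:3 serial dilutions, 0.1% DMSO final; DMSO vehicle control column. Cellular ATP read by CellTiter-Glo at day 0 and after 4 days. Averages from three independent experiments.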

HL-60 = test: Anti-proliferative activity against human HL-60 cells harboring MLL wild-type protein assessed as cell growth inhibition measured after 4 days by Cell Titre Glo Luminescent Cell viability assay; type: functional, cell-based; details: HL-60, 96 h; outline: as §2
MV4-11 [9] = test: Suppression of HOXA9 gene expression in human MV4-11 cells at 10 nM measured after 24 hrs by qRT-PCR analysis; type: functional, cell-based
[10] = Protein binding in human plasma at 1 uM incubated for 5 hrs by liquid chromatography-tandem mass spectrometry; type: ADME, cell-free
Outline: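 Equilibrium dialysis: plasma spiked at 1 μM against dialysis buffer, shaken 5 h at 37 °C, with warfarin and quinidine (1 μM) as controls. Samples matrix-matched, quenched with acetonitrile containing imipramine internal standard, and analysed by LC-MS/MS. Percent bound computed from peak area ratios.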

[11] = Toxicity in SCID mouse xenografted with human MV4-11 cells assessed as change weight loss at 300 mg/kg, po qd administered daily for 15 days; type: organism-based; details: in vivo, 360 h, time 15 day
Outline: (§3)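 Female C.B-17 SCID mice, 5–6 weeks old, implanted subcutaneously in the right flank with 5×10^6 MV4;11 cells in 1:1 Matrigel. Randomized at about 200 mm3. Dosed 300 mg/kg by oral gavage once daily for 15 days in 0.5% MC (400 cP) + 0.2% Tween 80 at 10 mL/kg. Body weight measured daily; caliper volume (0.5×W×W×L) three times weekly.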

[12] = Toxicity in SCID mouse xenografted with human MV4-11 cells assessed as signs of toxicity at 300 mg/kg, po qd administered daily for 15 days; type: organism-based; details: in vivo, 360 h, time 15 day; outline: as §3
MV4-11 [13] = test: Anti-tumor activity against luciferase-tagged human MV4-11 cells xenografted in NCG mouse assessed as reduction in number of CD45+/CD33+ cells at 150 mg/kg, po administered daily for 4 days measured after 48 hrs by flow cytometry; type: functional, organism-based; details: time 4.0 day
Outline: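 Female NCG mice, 5–6 weeks old, given 5×10^6 luciferase-tagged MV4;11 cells IV via tail vein. Randomized at log-phase disease (day 27). Dosed 150 mg/kg oral gavage daily for 4 days in MC/Tween 80 vehicle. Read-outs 48 h after the last dose, five mice per group, mean ± SEM: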

SMILES: C=CC(=O)N1C[C@@H]2C[C@H]1CN2S(=O)(=O)c1ccc(N2CC(CN3CCC([C@@](CN4CCC4)(c4cccc(F)c4)[C@H]4CCC[C@@H]4NC(=O)OC)CC3)(OC)C2)cc1
- inhibition (MV4-11 [1]): Active
- IC50 (MV4-11 [2]): 10.3 nM
- Activity (Menin (Homo sapiens) [3]): 27%
- Activity (Menin (Homo sapiens) [4]): 59%
- Vd [5]: 0.33 L/kg
- Tmax [6]: 2 h
- AUC(0-inf) [7]: 43600 ng·h/mL
- IC50 [8]: 3 nM
- IC50 (HL-60): > 10000 nM
- inhibition (MV4-11 [9]): Active
- PPB [10]: 90.7%
- Activity [11]: Non-Toxic
- Activity [12]: Non-Toxic
- Activity (MV4-11 [13]): Active
